According to ChEMBL document CHEMBL1124804, “Substituted vitamin K epoxide analogues. New competitive inhibitors and substrates of vitamin K1 epoxide reductase” (J Med Chem, 1990):

Target: T1, Vitamin K epoxide reductase complex subunit 1 (Bos taurus, UniProt Q6B4J2)
T1 sequence (Q6B4J2 whole entry): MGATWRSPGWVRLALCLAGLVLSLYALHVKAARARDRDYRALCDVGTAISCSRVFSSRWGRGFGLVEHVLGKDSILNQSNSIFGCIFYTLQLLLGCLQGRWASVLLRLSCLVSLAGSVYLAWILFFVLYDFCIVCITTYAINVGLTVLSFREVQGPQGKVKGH
Experiment: Apparent kinetic constant for Vitamin K epoxide reductase
Summary of the method: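 Beef liver microsomes (0.8 mg) as vitamin K1 epoxide reductase source, 0.02% Emulgen 911. Vitamin K1 epoxide varied (10, 12.5, 16.5, 25, 40 μM) with 5 mM DTT, analogue at 0, 20, 40, 60 μM. Double-reciprocal plots built; Ki taken from replots of Km,app against analogue concentration. Also run at 40 μM epoxide with DTT varied 0.33–2.0 mM.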

Ki | SMILES
43 µM | C/C(=C\C(O)C12OC1(C)C(=O)c1ccccc1C2=O)CCCC(C)CCCC(C)CCCC(C)C (stereo not drawn)
74 µM | C/C(=C\CC12OC1(CCl)C(=O)c1ccccc1C2=O)CCCC(C)CCCC(C)CCCC(C)C (stereo not drawn)
63 µM | CC(C)CCCC(C)CCCC(C)CCCC(C)CC(O)C12OC1(C)C(=O)c1ccccc1C2=O (stereo not drawn)
17 µM | C/C(=C\CC12OC1(CF)C(=O)c1ccccc1C2=O)CCCC(C)CCCC(C)CCCC(C)C (stereo not drawn)
8 µM | C/C(=C\CC12OC1(CO)C(=O)c1ccccc1C2=O)CCCC(C)CCCC(C)CCCC(C)C (stereo not drawn)
63 µM | C/C(=C\CC12OC1(C(F)F)C(=O)c1ccccc1C2=O)CCCC(C)CCCC(C)CCCC(C)C (stereo not drawn)
100 µM | CC(C)CCCC(C)CCCC(C)CCCC(C)CC(F)C12OC1(C)C(=O)c1ccccc1C2=O (stereo not drawn)
26 µM | C/C(=C\CC12OC1(C=O)C(=O)c1ccccc1C2=O)CCCC(C)CCCC(C)CCCC(C)C (stereo not drawn)
